Experiment [1] is described as follows: inhibitors of TNFa-induced NFkB p65 translocation, primary screen, imaging, HUVEC, MLSMR starter and 10KST1 sets (AID 438).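 Also: compound added about 3h40 before a 20 min TNFalpha stimulation.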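 As to inhibition: signal is the nuclear over cytoplasmic p65 intensity ratio per well.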 The note with it: HUVEC TNFa-induced p65 nuclear translocation; cell count: measured here: nuclei count (cytotoxicity indicator), at 2.08 µM; inhibition: at 2 µM, stronger effect = higher value, 0% TNFa-plus-vehicle, 100% no-TNFa wells.
Experiment [2] is described as follows: inhibitors of mutant huntingtin aggregation, primary screen, imaging, exon1htt(103Q)mCFP cells, high-content imaging (AID 483;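 active = visual image review flags a hit and inhibition of aggregation exceeds 20%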;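 also: compound exposure lasted 3 days before fixation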;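 as to nuclei count: percent of the per-plate median nuclei count of sample wells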). The note with it: exon1htt(103Q)mCFP cell line, aggregate imaging, at 2 µM; inhibition of aggregation: stronger effect = higher value; nuclei count: measured here: cell count, toxicity.
Experiment [3] is described as follows: inhibitors of E-selectin induction by TNFa, primary screen, imaging, HUVEC, immunofluorescence, MLSMR starter and 10KST1 sets (AID 487;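 active = visually confirmed hit in the image check and inhibition above 20%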;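 as to inhibition: signal is fraction of cell area covered by stained E-selectin grains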;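 as to nuclei count: 100% = median nuclei count of all wells on the same plate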). The note with it: HUVEC TNFalpha-induced E-selectin immunofluorescence imaging, at 2 µM; inhibition: stronger effect = higher value; nuclei count: measured here: cell number, toxicity.
The target in experiment [4] is Voltage-gated potassium channel subunit beta-2 (Rattus norvegicus) (UniProt P62483). The experiment is described as follows: KvBeta enzyme negative modulators, primary screen, biochemical, NADPH fluorescence (AID 622;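 active = fluorescence slope higher than the sample average by over 3 SD, cut at about -0.22 in these data, passing the limit was not always enough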;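 also: slope of raw intensity against log time taken from 70 to 1610 s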). The note with it: recombinant KvBeta, 4-cyanobenzaldehyde reduction, at 10 µM, stronger effect = higher value.
Experiment [5] shares this target. Put plainly: KvBeta positive modulators, primary screen, biochemical, NADPH fluorescence (AID 623;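 active = NADPH fluorescence slope more negative than the mean of all samples by about 3 SD, 99.7% confidence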;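 also: fluorescence intensity change per second fitted from 20 to 320 s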). The note with it: Recombinant KvBeta, NADPH fluorescence decrease slope, 10 min; at 10 µM; stronger effect = lower value.
The target in experiment [6] is Alpha-2C adrenergic receptor (Homo sapiens) (UniProt P18825). The experiment is described as follows: modulators of alpha2C/GIRK thallium flux, primary screen, cell-based, HEK293 alpha2C/GIRK1/2 (AID 624;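 active = fluorescence slope after compound addition differing from the mean of all screened samples at 99.7% confidence, in either direction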;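 also: slope of fluorescence ratio to pre-addition baseline per second over 15 to 24 s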). The note with it: thallium flux BTC fluorescence, at 10 µM, actives lie on both sides.
A short description of experiment [7]: inhibitors of larval lipid processing in zebrafish, primary screen, whole organism, PED6 fluorescence, gall bladder and intestine (AID 686;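 active = a full or partial loss of lipid-probe fluorescence in the fish gall bladder, intestine or both, judged by eye; inactive = no fluorescence loss, or compound toxic to the fish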;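 also: larvae 5 to 7 days old with five fish per well; signal comes from phospholipase A2 cleavage of quenched PED6 carried via bile; overnight exposure to compound and PED6 before scoring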). The note with it: Zebrafish larvae PED6 lipid processing, fluorescence scoring; screened at 20 µM (by protocol). Summed up:
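System: live zebrafish larvae aged 5-7 days, whole organism; measure: graded gall bladder and intestinal fluorescence inhibition per well; incubation: overnight exposure; reagent: ingested quenched lipid PED6 at 100 nM; signal: By-eye fluorescence microscopy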

Experiment [8] is described as follows: inhibitors of Sendai virus-induced IRF3 signaling, primary screen, TLR/RLR signaling modifier project, cell-based, Sendai virus stimulus, luciferase, 10K MLSCN set (AID 602276;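 active = inhibition at or above 50% at 10 µM; inactive = inhibition below 50%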;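 also: firefly luciferase from ISG56 promoter only with Renilla not read in this screen; 0% = Sendai virus plus DMSO and 100% = medium plus DMSO without virus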). The note with it: HEK293 RL24 IRF3 luciferase reporter, at 10 µM, stronger effect = higher value. Background: Reporter assays use an easily measured gene product as a stand-in for the process of interest.

Experiment [9] can be described thus: inhibitors of poly I:C-induced TLR3 signaling, primary screen, cell-based, poly I:C stimulus, luciferase, 10K MLSCN set (AID 602277;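 active = inhibition of the reporter signal at or above 50%; inactive = inhibition below 50%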). The note with it: HEK293-TLR3 RL24 IRF3 luciferase reporter, at 10 µM, stronger effect = higher value.

The source of these data is PubChem BioAssay.

Active and inactive are the calls of the source.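 The calls were made as follows, unless noted: active = inhibition above 20% together with a positive visual image hit; inconclusive = visual image hit but inhibition not above 20%; inactive = no visual image hit.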

Chain of Alpha-2C adrenergic receptor (Homo sapiens) (P18825 whole entry, looked up): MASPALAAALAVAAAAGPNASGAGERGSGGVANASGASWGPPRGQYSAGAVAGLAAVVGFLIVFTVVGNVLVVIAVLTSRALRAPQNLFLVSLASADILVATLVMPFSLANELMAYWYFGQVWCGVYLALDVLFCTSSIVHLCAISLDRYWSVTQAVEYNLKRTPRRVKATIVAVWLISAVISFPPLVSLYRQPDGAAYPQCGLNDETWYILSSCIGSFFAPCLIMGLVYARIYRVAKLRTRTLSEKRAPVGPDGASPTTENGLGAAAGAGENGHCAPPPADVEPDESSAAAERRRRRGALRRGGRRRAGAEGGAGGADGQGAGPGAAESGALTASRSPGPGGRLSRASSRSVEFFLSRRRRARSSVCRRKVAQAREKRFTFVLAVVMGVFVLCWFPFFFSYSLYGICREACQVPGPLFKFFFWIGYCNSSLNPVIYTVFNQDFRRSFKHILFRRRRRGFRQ
Chain of Voltage-gated potassium channel subunit beta-2 (Rattus norvegicus) (P62483 whole entry, looked up): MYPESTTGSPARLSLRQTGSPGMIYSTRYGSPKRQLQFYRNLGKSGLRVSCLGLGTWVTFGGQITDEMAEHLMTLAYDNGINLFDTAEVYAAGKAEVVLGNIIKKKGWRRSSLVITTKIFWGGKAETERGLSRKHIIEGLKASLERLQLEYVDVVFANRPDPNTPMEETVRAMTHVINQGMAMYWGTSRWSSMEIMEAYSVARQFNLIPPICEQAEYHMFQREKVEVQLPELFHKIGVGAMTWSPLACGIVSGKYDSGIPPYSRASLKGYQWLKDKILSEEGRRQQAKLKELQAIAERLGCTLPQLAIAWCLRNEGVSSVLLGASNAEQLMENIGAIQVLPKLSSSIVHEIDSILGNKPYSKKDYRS

`CC(=O)Nc1c(O)n(C)c2ccccc12`: the cell count in experiment [1] was 638. Besides, the inhibition (commonly the relative decrease from the control value, in per cent) in experiment [1] was -24.1% (inactive); in [3], 25.2% (inactive); in experiment [8], -8.37% (inactive); in experiment [9], 2.01% (inactive). Also, the inhibition of aggregation in [2] was 4.1% (inactive). Further, the nuclei count in experiment [2] turned out to be 104%; in experiment [3] it was 100%. Further, in [4], the fluorescence slope is -0.445 (inactive). Moreover, the NADPH fluorescence slope in [5] is 3.6e-05 (inactive). Moreover, the slope in experiment [6] was 0.00514 (inactive). Further, the call in experiment [7] was inactive.
For the molecule `COc1ccc(OC)c(NC(=O)CS(=O)(=O)c2ccccc2)c1`, the cell count in experiment [1] is 410. Besides, the inhibition is -0.6% (inactive) in experiment [1], -66.5% (inactive) in experiment [3], -3.16% (inactive) in experiment [8] and 6.62% (inactive) in experiment [9]. In addition, the inhibition of aggregation in [2] was -1.6% (inactive). The nuclei count is 107% in experiment [2] and 121% in experiment [3]. Also, the fluorescence slope in experiment [4] was -0.438 (inactive). For the same molecule, the NADPH fluorescence slope in [5] is 1.3e-05 (inactive). Also, in [6], the slope is 0.00539 (inactive). In addition, in experiment [7], the molecule was called inactive.
For `CCOC(=O)c1c2n(c3ccc(O)cc13)CCCCC2`, in experiment [1], the cell count came to 571. Also, the inhibition is 7.1% (inactive) in [1], -113% (inactive) in [3], -6.81% (inactive) in experiment [8] and 1.43% (inactive) in experiment [9]. The inhibition of aggregation in [2] is -7.5% (inactive). Also, the nuclei count in experiment [2] was 107%; in experiment [3], 110%. Further, the fluorescence slope in experiment [4] was -0.413 (inactive). Moreover, the NADPH fluorescence slope in experiment [5] was -3.4e-05 (inactive). The slope in [6] was 0.00489 (inactive). The outcome in [7] was inactive.
In the case of `Cn1c(CN2CCCCC2)nc2cc(NC(=O)c3ccccc3)ccc21`, the cell count in experiment [1] worked out at 435. The inhibition was -0.8% (inactive) in [1], 2.3% (inactive) in experiment [3], -17.4% (inactive) in experiment [8] and 98.6% (active) in [9]. In [2], the inhibition of aggregation is 3.4% (inactive). The figures for the nuclei count in experiment [2] and in experiment [3] were 85.3% and 92.4%, respectively. Moreover, the fluorescence slope in [4] was -0.438 (inactive). Further, the NADPH fluorescence slope in experiment [5] is -9.5e-07 (inactive). Further, the slope in experiment [6] was 0.00451 (inactive). Further, in experiment [7], the call was inactive.
For `COc1cccc(NC(=O)N2CCCC2C(=O)Nc2ccc3c(c2)OCO3)c1` (stereo unspecified), the cell count in [1] turned out to be 649. The inhibition was 5.8% (inactive) in experiment [1], -117% (inactive) in experiment [3], 13.7% (inactive) in [8] and 18.8% (inactive) in experiment [9]. The inhibition of aggregation in experiment [2] was -11.8% (inactive). Besides, the nuclei count was 57.5% in experiment [2] and 106% in experiment [3]. Besides, the fluorescence slope in [4] is -0.351 (inactive). Further, in [5], the NADPH fluorescence slope was -6.1e-05 (inactive). In addition, in [6], the slope was 0.00477 (inactive). Moreover, in experiment [7], the result was inactive.
As for `N#CCc1ccc(NC(=O)Nc2cccc(Cl)c2)cc1`, the cell count in experiment [1] was determined as 321. The inhibition is -8.6% (inactive) in experiment [1], -112% (inactive) in experiment [3], -26.8% (inactive) in [8] and -62.7% (inactive) in [9]. The inhibition of aggregation in [2] is -19.9% (inactive). The nuclei count in experiment [2] worked out at 85.4%; in [3], 137%. Also, the fluorescence slope in experiment [4] is -0.46 (inactive). The NADPH fluorescence slope in experiment [5] was -5.6e-05 (inactive). The slope in experiment [6] was 0.00505 (inactive). The call in experiment [7] was inactive.
Consider `COc1ccc(OC)c(NC(=O)C23CCC(C)(C(=O)C2)C3(C)C)c1` (stereo unspecified), for which, in experiment [1], the cell count was 512. In addition, the inhibition in [1] is -4.8% (inactive); in experiment [3], -103% (inactive); in [8] it was 12.9% (inactive); in [9], 26.7% (inactive). For the same molecule, in experiment [2], the inhibition of aggregation is 4.8% (inactive). Moreover, the values for the nuclei count in experiment [2] and in [3] were 98.5% and 125%, respectively. Further, in experiment [4], the fluorescence slope is -0.455 (inactive). Also, the NADPH fluorescence slope in experiment [5] is -0.00015 (inactive). Also, in experiment [6], the slope is 0.00548 (inactive). Also, the result in experiment [7] was inactive.
For the molecule `CCCCOC(=O)Nc1nccs1`, the cell count in experiment [1] is 690. Further, the inhibition in [1] was -2.6% (inactive); in experiment [3] it was -53.6% (inactive); in [8], -8.28% (inactive); in experiment [9], -28.8% (inactive). Besides, in experiment [2], the inhibition of aggregation was 4.5% (inactive). The nuclei count in [2] and in experiment [3] was 116% in each case. Further, the fluorescence slope in [4] is -0.404 (inactive). The NADPH fluorescence slope in experiment [5] is -3.3e-05 (inactive). The slope in experiment [6] was 0.00518 (inactive). In experiment [7], the molecule was classed as inactive.
As for `CC(NC(=O)NC12CC3CC(CC(C3)C1)C2)C1CCCO1` (stereo unspecified), in experiment [1], the cell count was found to be 356. The inhibition in experiment [1] is 2.9% (inactive); in experiment [3], 1.7% (inactive); in experiment [8] it was 15.3% (inactive); in [9], 8.29% (inactive). Further, in [2], the inhibition of aggregation was 0.8% (inactive). The nuclei count amounted to 80.4% in experiment [2] and 87.1% in experiment [3]. Further, the fluorescence slope in [4] is -0.439 (inactive). The NADPH fluorescence slope in [5] was -2.2e-05 (inactive). In addition, in experiment [6], the slope was 0.00592 (inactive). The outcome in [7] was inactive.
Consider `O=C(CN(Cc1ccc(F)cc1)C(=O)c1ccco1)NCc1ccc(F)cc1`, for which, in experiment [1], the cell count was found to be 357. Also, the inhibition in experiment [1] was 6.8% (inactive); in [3], -382% (inactive); in [8], 14.4% (inactive); in experiment [9], 21.2% (inactive). Besides, the inhibition of aggregation in experiment [2] was 7% (inactive). In addition, the figures for the nuclei count in experiment [2] and in experiment [3] were 90.9% and 130%, respectively. Besides, the fluorescence slope in experiment [4] is -0.359 (inactive). Besides, the NADPH fluorescence slope in [5] is -3.4e-05 (inactive). Further, the slope in experiment [6] was 0.00584 (inactive). Also, the outcome in experiment [7] was inactive.
Regarding `COc1ccc(C(=O)Nc2ccc(Cl)c(Cl)c2)c(OC)n1`, the cell count in experiment [1] came to 799. In addition, the inhibition in experiment [1] was -7.1% (inactive); in [3], -145% (inactive); in [8], -13.7% (inactive); in [9], -67% (inactive). Besides, in [2], the inhibition of aggregation was -20.2% (inactive). Also, the nuclei count was determined as 111% in experiment [2] and 137% in [3]. Moreover, the fluorescence slope in [4] is -0.364 (inactive). Also, the NADPH fluorescence slope in experiment [5] is -6.9e-05 (inactive). Besides, the slope in [6] was 0.00581 (inactive). Moreover, the molecule was classed as inactive in [7].
Take `O=C(C1CCCO1)N1CCN(S(=O)(=O)c2ccccc2)CC1` (stereo unspecified): the cell count in [1] was 328. Further, the inhibition was 4% (inactive) in experiment [1], -28.4% (inactive) in experiment [3], 12.6% (inactive) in [8] and 12.9% (inactive) in [9]. Moreover, the inhibition of aggregation in experiment [2] was 3.2% (inactive). Besides, the nuclei count is 86.5% in experiment [2] and 102% in experiment [3]. Further, the fluorescence slope in experiment [4] was -0.439 (inactive). Also, the NADPH fluorescence slope in experiment [5] is -8.1e-05 (inactive). For the same molecule, the slope in experiment [6] was 0.00532 (inactive). In addition, in experiment [7], the call was inactive.
Turning to `O=C(c1ccc(S(=O)(=O)N2CCC(c3nc4ccccc4s3)CC2)cc1)N1CCOCC1`, the cell count in [1] was found to be 689. The inhibition in experiment [1] is -2.9% (inactive); in experiment [3], -80.2% (inactive); in [8], -8.58% (inactive); in experiment [9] it was 3.6% (inactive). Further, the inhibition of aggregation in experiment [2] is -25% (inactive). In addition, the nuclei count in experiment [2] was found to be 109%; in experiment [3] it was 116%. The fluorescence slope in [4] is -0.392 (inactive). Further, the NADPH fluorescence slope in experiment [5] was -9.6e-07 (inactive). The slope in experiment [6] is 0.00693 (inactive). In [7], the result was inactive.
